Measurements published in ChEMBL document CHEMBL1148311, “Synthesis of novel potent dipeptidyl peptidase IV inhibitors with enhanced chemical stability: interplay between the N-terminal amino acid alkyl side chain and the cyclopropyl group of alpha-aminoacyl-l-cis-4,5-methanoprolinenitrile-based inhibitors” (J Med Chem, 2004).

Experiments:
[1] = Half-life in phosphate buffer at 39.5 C and pH 7.2; format: ADME
How it was run: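 Aqueous solution stability of the dipeptide nitriles in phosphate buffer, pH 7.2, 39.5 °C. Reaction rate followed as disappearance of starting material by reverse-phase HPLC.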

[2] = molecular target: Dipeptidyl peptidase 4 (Sus scrofa, UniProt P22411); assay: In vitro inhibition of porcine Dipeptidylpeptidase IV.
Sequence of Dipeptidyl peptidase 4 (P22411 whole entry): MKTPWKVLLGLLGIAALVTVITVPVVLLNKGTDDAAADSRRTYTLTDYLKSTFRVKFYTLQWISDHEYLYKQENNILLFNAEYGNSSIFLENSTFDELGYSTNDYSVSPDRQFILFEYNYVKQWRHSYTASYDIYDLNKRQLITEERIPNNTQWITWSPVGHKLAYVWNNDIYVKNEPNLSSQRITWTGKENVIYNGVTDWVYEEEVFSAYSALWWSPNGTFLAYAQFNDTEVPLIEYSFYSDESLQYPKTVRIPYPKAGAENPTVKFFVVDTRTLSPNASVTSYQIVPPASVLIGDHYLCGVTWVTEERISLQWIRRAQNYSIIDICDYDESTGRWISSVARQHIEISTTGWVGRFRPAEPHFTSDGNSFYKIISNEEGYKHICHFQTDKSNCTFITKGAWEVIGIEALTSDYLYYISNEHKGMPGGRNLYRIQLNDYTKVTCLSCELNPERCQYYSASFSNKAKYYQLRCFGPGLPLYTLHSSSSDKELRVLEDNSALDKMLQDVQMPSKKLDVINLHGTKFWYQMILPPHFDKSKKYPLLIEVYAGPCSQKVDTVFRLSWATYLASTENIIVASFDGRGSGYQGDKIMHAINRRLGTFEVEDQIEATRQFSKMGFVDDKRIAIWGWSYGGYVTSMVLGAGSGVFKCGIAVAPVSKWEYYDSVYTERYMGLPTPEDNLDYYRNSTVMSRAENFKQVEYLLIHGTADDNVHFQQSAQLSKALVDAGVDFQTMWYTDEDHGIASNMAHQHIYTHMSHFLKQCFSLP

half-life [1] [h] | Ki [2] [µM] | Structure (SMILES)
27 | – | CC(C)(C)[C@H](N)C(=O)N1CCC[C@H]1C#N.O=C(O)C(F)(F)F
5 | – | CCC(C)C(N)C(=O)N1CCC[C@H]1C#N.Cl (some centres undefined)
– | 0.011 | CC1(C(N)C(=O)N2C(C#N)C[C@@H]3C[C@@H]32)CCC1 (some centres undefined)
– | 0.012 | N#CC1C[C@@H]2C[C@@H]2N1C(=O)C(N)C1CCC1 (some centres undefined)
22 | 0.025 | CCC(C)[C@H](N)C(=O)N1C(C#N)C[C@@H]2C[C@@H]21.O=C(O)C(F)(F)F (some centres undefined)
4 | 0.015 | CCC(C)[C@H](N)C(=O)N1C[C@H]2C[C@H]2C1C#N.O=C(O)C(F)(F)F (some centres undefined)
– | 1.94 | CN[C@H](C(=O)N1C(C#N)C[C@@H]2C[C@@H]21)C(C)C (some centres undefined)
– | 0.065 | N#CC1C[C@@H]2C[C@@H]2N1C(=O)[C@@H](N)Cc1ccccc1 (some centres undefined)
19 | 0.015 | N#CC1C[C@@H]2C[C@@H]2N1C(=O)C(N)C1CCCCC1.O=C(O)C(F)(F)F (some centres undefined)
– | 1.62 | CCC(C)[C@H](N)C(=O)N1C(C#N)C[C@H]2C[C@H]21 (some centres undefined)
4 | 0.014 | CC(C)(C)[C@H](N)C(=O)N1C[C@H]2C[C@H]2C1C#N.O=C(O)C(F)(F)F (some centres undefined)
– | 0.004 | N#CC1C[C@@H]2C[C@@H]2N1C(=O)C(N)C1CCCC1 (some centres undefined)
24 | 0.007 | CC1(C(N)C(=O)N2C(C#N)C[C@@H]3C[C@@H]32)CCCC1.O=C(O)C(F)(F)F (some centres undefined)
2 | 0.012 | CC(C)[C@H](N)C(=O)N1C[C@H]2C[C@H]2C1C#N.O=C(O)C(F)(F)F (some centres undefined)
28 | 0.029 | CC(C)[C@H](N)C(=O)N1C(C#N)C[C@H]2C[C@H]21.O=C(O)C(F)(F)F (some centres undefined)
42 | 0.007 | CC(C)(C)[C@H](N)C(=O)N1C(C#N)C[C@@H]2C[C@@H]21 (some centres undefined)
– | 0.135 | CSCC[C@H](N)C(=O)N1C(C#N)C[C@@H]2C[C@@H]21 (some centres undefined)
– | 10 | N#CC1C[C@@H]2C[C@@H]2N1C(=O)C1CCCCN1 (some centres undefined)
– | 0.23 | N#CC1C[C@@H]2C[C@@H]2N1C(=O)[C@@H](N)Cc1c[nH]c2ccccc12 (some centres undefined)
– | 0.008 | CC1(C(N)C(=O)N2C(C#N)C[C@@H]3C[C@@H]32)CCCCC1 (some centres undefined)
– | 7.5 | CCC(C)[C@H](N)C(=O)N1CC[C@@H]2C[C@@]21C#N (some centres undefined)
